For data set [1], the system named is RAW264.7. In words: Antiinflammatory action in mouse RAW264.7 cells assessed as inhibition of LPS-induced nitric oxide production treated 30 mins before LPS challenge measured after 24 hrs by griess reaction. The format is functional, cell-based. Summed up: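 RAW264.7 macrophages seeded at 2 × 10^5 cells/well, pretreated 30 min with samples over 0.1–50.0 μM, then stimulated with LPS 1 μg/mL for 24 h. NO quantified as nitrite in culture supernatant using Griess reagent; IC50 derived.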

Data set [2] concerns RAW264.7. In words: Cytotoxicity against mouse RAW264.7 cells after 24 hrs by MTT assay. The format is cell-based. Particulars: raw264.7, 24 h. Summed up: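 RAW264.7 macrophages, cultured and treated alongside the LPS (1 μg/mL, 24 h) NO assay with sample pretreatment of 30 min; viability read by MTT reduction.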

pIC50: −log10 of the molar value.

25 compounds from ChEMBL document CHEMBL1909633, “Pseudoguaianolides and guaianolides from Inula hupehensis as potential anti-inflammatory agents” (J Nat Prod, 2011) can be followed below.

Broadly, the pIC50 is the IC50 on a negative log10 scale, so that one unit is a factor of ten. `C=C1C(=O)O[C@H]2C=C(C)[C@@H]3[C@@H]([C@@H](O)[C@H]12)[C@](C)(O)C[C@@H]3OC(C)=O`: the pIC50 with RAW264.7 [1] was 5.04. In addition, in the data set on RAW264.7 [2], the Activity result is listed as “Non-toxic”. Regarding `C=C1C(=O)O[C@H]2C[C@@H](C)[C@@H]3[C@@H](OC)CC(=O)[C@@]3(C)[C@@H](OC(C)=O)[C@H]12`, in the data set with RAW264.7 [1], the pIC50 is 5.82. In the data set with RAW264.7 [2], the Activity result was “Non-toxic”.

For `C=C1C(=O)O[C@H]2C[C@@H](C)[C@@H]3[C@H](OCC)CC(=O)[C@@]3(C)[C@@H](O)[C@H]12`, the pIC50 in the data set with RAW264.7 [1] is 5.42. For the same compound, the Activity result with RAW264.7 [2] was “Non-toxic”. Regarding `C=C1C(=O)O[C@H]2C=C(C)[C@H]3CC[C@@](C)(O)[C@@H]3[C@@H](OC(C)=O)[C@H]12`, the pIC50 in the data set with RAW264.7 [1] was 4.77. Also, in the data set with RAW264.7 [2], the Activity result is “Non-toxic”. In the case of `C=C1C(=O)O[C@H]2C[C@@H](C)[C@@H]3C=CC(=O)[C@@]3(C)[C@@H](O)[C@H]12`, the pIC50 with RAW264.7 [1] was 5.96. In addition, the Activity entry with RAW264.7 [2] is given as “Non-toxic”. Turning to `C=C1C(=O)O[C@H]2C[C@@](C)(O)C3=CC[C@](C)(O)[C@@H]3C[C@H]12` [GUAIANOLIDE], the pIC50 in the data set with RAW264.7 [1] is 4.57. Moreover, the Activity result in the data set with RAW264.7 [2] was “Non-toxic”.

As to `C=C1C(=O)O[C@@H]2C[C@H](C)[C@@H]3CCC(=O)[C@@]3(C)C[C@H]12` [CONFERTIN], the pIC50 in the data set with RAW264.7 [1] is 5.01. Moreover, the Activity entry in the data set on RAW264.7 [2] was “Non-toxic”.

On to `C[C@@H]1C[C@@H]2OC(=O)[C@H](C)[C@H]2[C@H](O)[C@]2(C)C(=O)CC[C@@H]12`, for which the pIC50 in the data set with RAW264.7 [1] is 4.70. In the data set with RAW264.7 [2], the Activity result is recorded as “Non-toxic”.

As for `C=C1C(=O)O[C@H]2C[C@@H](C)[C@@H]3C=CC(=O)[C@@]3(C)C[C@H]12` [AROMATICIN], the negative-log IC50 (pIC50) in the data set on RAW264.7 [1] is 5.09. Further, the Activity result with RAW264.7 [2] was “Non-toxic”. As to `C=C1C(=O)O[C@H]2C[C@@H](C)[C@@H]3CCC(=O)[C@@]3(C)[C@@H](OC(C)=O)[C@H]12` [ERGOLIDE], in the data set on RAW264.7 [1], the pIC50 is 5.41. Further, the Activity result with RAW264.7 [2] was “Non-toxic”.

Take `C=C1C(=O)O[C@H]2[C@H]1[C@@H](O)C[C@@H](C)[C@@H]1C=CC(=O)[C@]12C`: the pIC50 in the data set with RAW264.7 [1] is 5.46. The Activity entry in the data set with RAW264.7 [2] was “Non-toxic”.

As to `C[C@@H]1C[C@@H]2OC(=O)[C@@H](C)[C@H]2[C@H](O)[C@]2(C)C(=O)C=C[C@@H]12`, the negative logarithm of the IC50 (pIC50) in the data set on RAW264.7 [1] was 4.98. For the same compound, in the data set on RAW264.7 [2], the Activity entry is on record as “Non-toxic”. For the compound `N=C(N)NN` [PIMAGEDINE], in the data set on RAW264.7 [1], the pIC50 is 5.10. With `C=C1C(=O)O[C@H]2C[C@@H](C)[C@@H]3[C@H](OC)CC(=O)[C@@]3(C)[C@@H](OC(C)=O)[C@H]12`, the pIC50 with RAW264.7 [1] was 5.66. For the same compound, the Activity entry in the data set on RAW264.7 [2] was “Non-toxic”. For `C=C1C(=O)O[C@@H]2CC(C)=C3[C@@H](OC(C)=O)C[C@@](C)(O)[C@@H]3C[C@H]12` [INUCHINENOLIDE B], the pIC50 in the data set on RAW264.7 [1] is 5.00. Besides, the Activity result in the data set with RAW264.7 [2] is on record as “Non-toxic”. Take `C=C1C(=O)O[C@@H]2C[C@H](C)[C@@H]3[C@@H](O)CC(=O)[C@@]3(C)C[C@H]12` [BURRODIN]: the pIC50 in the data set on RAW264.7 [1] was 5.02. Also, in the data set on RAW264.7 [2], the Activity entry was “Non-toxic”. As to `C=C1C[C@H]2OC(=O)C(=C)[C@H]2C[C@@H]2[C@@H]1CC[C@@]2(C)O`, the pIC50 in the data set with RAW264.7 [1] is 5.10. For the same compound, the Activity result with RAW264.7 [2] is reported as “Non-toxic”. For `C=C1C(=O)O[C@H]2C=C(C)[C@H]3CC[C@](C)(O)[C@@H]3C[C@H]12` the same measures were 5.20 and “Non-toxic”. Taken in the same sequence, the figures for `C=C1C(=O)O[C@H]2C[C@@H](C)[C@@H]3CCC(=O)[C@@]3(C)[C@@H](O)[C@H]12` [CARPESIOLIN] were 5.08 and “Non-toxic”. For the compound `C=C1C(=O)O[C@H]2C[C@H](C)[C@@H]3C(OC(C)=O)CC(OC(C)=O)[C@@]3(C)[C@@H](O)[C@H]12` (some centres undefined) [INUCHINENOLIDE C], in the data set on RAW264.7 [1], the pIC50 is 6.22. Further, the Activity result in the data set with RAW264.7 [2] was “Non-toxic”. For the compound `C=C1C(=O)O[C@H]2C[C@@H](C)[C@@H]3[C@H](OC)CC(=O)[C@@]3(C)[C@@H](O)[C@H]12`, in the data set on RAW264.7 [1], the negative-log IC50 (pIC50) is 5.29. The Activity result with RAW264.7 [2] is listed as “Non-toxic”.

For the compound `C=C1C(=O)O[C@H]2C[C@@H](C)[C@@H]3CCC(=O)[C@@]3(C)C[C@H]12` [GRAVEOLIDE], the pIC50 in the data set on RAW264.7 [1] was 5.04. In addition, the Activity result with RAW264.7 [2] was “Non-toxic”. In the case of `C=C1C(=O)O[C@H]2C[C@@H](C)[C@@H]3C=CC(=O)[C@@]3(C)[C@@H](OC(C)=O)[C@H]12` [BIGELOVIN], the pIC50 in the data set with RAW264.7 [1] was 6.05. Besides, the Activity result in the data set with RAW264.7 [2] is on record as “Non-toxic”.

For `C=C1C(=O)O[C@H]2CC(=C)[C@H]3CC[C@@](C)(O)[C@@H]3C[C@H]12` [INUVISCOLIDE], in the data set with RAW264.7 [1], the pIC50 was 4.66. Moreover, in the data set on RAW264.7 [2], the Activity result is “Non-toxic”. In the case of `C=C1C(=O)O[C@H]2C[C@@H](COC(C)=O)[C@@H]3CCC(=O)[C@@]3(C)C[C@H]12`, the pIC50 in the data set on RAW264.7 [1] was 5.18. For the same compound, the Activity result with RAW264.7 [2] was “Non-toxic”.
